{"source": "ChEMBL document CHEMBL3994609", "about": "“Model-Based Discovery of Synthetic Agonists for the Zn2+-Sensing G-Protein-Coupled Receptor 39 (GPR39) Reveals Novel Biological Functions” (J Med Chem, 2017)", "key": {"[1]": {"molecular_target": "T1, G-protein coupled receptor 39 (Mus musculus, UniProt Q5U431)", "T1 sequence (Q5U431 whole entry)": "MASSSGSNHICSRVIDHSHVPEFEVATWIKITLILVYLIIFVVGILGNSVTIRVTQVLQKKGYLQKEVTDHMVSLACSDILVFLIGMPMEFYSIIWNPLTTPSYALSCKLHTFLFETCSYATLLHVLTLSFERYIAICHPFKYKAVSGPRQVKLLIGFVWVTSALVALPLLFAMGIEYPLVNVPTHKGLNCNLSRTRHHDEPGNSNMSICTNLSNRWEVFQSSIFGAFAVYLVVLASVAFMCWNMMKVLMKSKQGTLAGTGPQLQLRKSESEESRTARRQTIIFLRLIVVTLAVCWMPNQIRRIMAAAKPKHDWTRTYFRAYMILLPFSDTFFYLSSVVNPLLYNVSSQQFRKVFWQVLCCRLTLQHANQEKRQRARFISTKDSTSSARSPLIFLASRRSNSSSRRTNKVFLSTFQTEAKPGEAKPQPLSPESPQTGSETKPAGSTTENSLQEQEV", "assay": "Agonist activity at mouse GPR39 expressed in HEK293 cells co-expressing Galphaq assessed as myo-[2-3H]inositol phosphate accumulation measured after 75 mins by scintillation proximity assay", "type": "functional, cell-based"}, "[2]": {"molecular_target": "Growth hormone secretagogue receptor type 1 (Homo sapiens) (UniProt Q92847)", "sequence (Q92847 whole entry)": "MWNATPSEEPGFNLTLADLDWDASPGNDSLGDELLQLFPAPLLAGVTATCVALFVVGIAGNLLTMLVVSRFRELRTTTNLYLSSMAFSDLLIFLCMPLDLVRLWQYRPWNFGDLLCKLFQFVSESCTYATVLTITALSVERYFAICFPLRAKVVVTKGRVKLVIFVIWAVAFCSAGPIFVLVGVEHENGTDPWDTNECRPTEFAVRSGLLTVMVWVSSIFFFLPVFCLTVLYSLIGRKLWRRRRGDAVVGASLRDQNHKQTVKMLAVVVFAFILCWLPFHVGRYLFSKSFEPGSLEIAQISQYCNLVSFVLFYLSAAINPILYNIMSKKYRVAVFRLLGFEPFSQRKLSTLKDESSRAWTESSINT", "assay": "Agonist activity at human ghrelin receptor ([…]) assessed as myo-[2-3H]inositol phosphate accumulation measured after 75 mins by scintillation proximity assay", "type": "functional"}, "[3]": {"molecular_target": "Neuromedin-U receptor 2 (Homo sapiens) (UniProt Q9GZQ4)", "sequence (Q9GZQ4 whole entry)": "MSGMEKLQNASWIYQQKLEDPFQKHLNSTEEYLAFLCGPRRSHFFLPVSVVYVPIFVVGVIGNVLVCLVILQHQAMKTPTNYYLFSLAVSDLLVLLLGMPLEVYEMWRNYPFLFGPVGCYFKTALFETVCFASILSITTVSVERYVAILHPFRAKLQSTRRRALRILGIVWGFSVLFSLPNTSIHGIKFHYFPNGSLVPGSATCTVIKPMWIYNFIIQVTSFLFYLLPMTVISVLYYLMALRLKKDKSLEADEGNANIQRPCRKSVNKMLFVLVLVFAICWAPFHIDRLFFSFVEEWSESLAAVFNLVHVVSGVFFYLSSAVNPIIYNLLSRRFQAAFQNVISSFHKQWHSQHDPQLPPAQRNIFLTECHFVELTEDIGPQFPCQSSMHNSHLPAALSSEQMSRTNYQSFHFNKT", "assay": "Agonist activity at human NMU2 receptor assessed as myo-[2-3H]inositol phosphate accumulation measured after 75 mins by scintillation proximity assay", "type": "functional"}, "[4]": {"assay": "Apparent permeability from apical to basolateral side in human Caco2 cells by LC-MS/MS analysis", "type": "ADME, cell-based", "conditions": "Caco-2"}, "[5]": {"assay": "Intrinsic clearance in human liver microsomes assessed per mg protein at 3 uM measured after 45 mins by LC-MS/MS analysis", "type": "ADME, microsome", "conditions": "read-out: CLH"}, "[6]": {"assay": "Half life in human liver microsomes at 3 uM measured by LC-MS/MS analysis", "type": "ADME, microsome"}, "[7]": {"molecular_target": "C-C chemokine receptor type 5 (Macaca mulatta) (UniProt P61813)", "assay": "Agonist activity at full length rhesus monkey CCR5 assessed as myo-[2-3H]inositol phosphate accumulation measured after 75 mins by scintillation proximity assay", "type": "functional"}, "[8]": {"molecular_target": "T2, G-protein coupled receptor 39 (Mus musculus) (UniProt Q5U431)", "T2 sequence (whole entry)": "T1 sequence (Q5U431 whole entry)", "assay": "Agonist activity at GPR39 in primary gastric mucosal cells isolated from C57BL/6 mouse assessed as inhibition of isoproterenol-induced ghrelin secretion at 1 uM in presence of 10 uM of Zn2+ and somatostatin receptor antagonist BIM-23627 measured after 4 hrs by ELISA", "method_in_brief": "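Primary gastric mucosal cell cultures from mice, incubated the day after preparation with ligands at 1 μM with 10 μM Zn2+ (with or without a somatostatin receptor antagonist) in triplicate for 4 h. Acyl-ghrelin in supernatant measured by ELISA, expressed as percent of medium-alone cells; n=5–7; unpaired t-test with Welch's correction versus vehicle.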"}, "[9]": {"assay": "Increase in CGRP-induced somatostatin release in primary gastric mucosal cells isolated from GPR39 deficient C57BL/6 mouse at 1 uM in presence of 10 uM of Zn2+ measured after 4 hrs by radioimmunoassay relative to control", "type": "functional, Primary gastric mucosal cell", "conditions": "in the assay text read “C57BL/6 mouse” for “GPR39 deficient C57BL/6 mouse”"}, "[10]": {"test_system": "Primary gastric mucosal cell", "assay": "Induction of CGRP-induced somatostatin release in primary gastric mucosal cells isolated from GPR39 deficient C57BL/6 mouse at 1 uM in presence of 10 uM of Zn2+ measured after 4 hrs by radioimmunoassay", "type": "functional, cell-based", "method_in_brief": "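Primary gastric mucosal cells from GPR39-KO mice, day after preparation, exposed to ligands (1 μM, 10 μM Zn2+) in triplicate for 4 h; supernatant somatostatin measured by in-house RIA and expressed as percent of medium-alone secretion; 10 nM CGRP used as a comparator stimulus; n=2.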"}, "[11]": {"assay": "Aqueous solubility of the compound in phosphate buffered saline at pH 7.0 at 10 mM by turbidimetric method"}, "[12]": {"molecular_target": "T2, G-protein coupled receptor 39 (Mus musculus)", "assay": "Agonist activity at GPR39 in primary gastric mucosal cells isolated from C57BL/6 mouse assessed as inhibition of basal ghrelin secretion at 1 uM in presence of 10 uM of Zn2+ measured after 4 hrs by ELISA relative to basal level"}}, "note": "Calls of active or inactive are those of the source. No cut-off for these calls is given here.", "data": [{"smiles": "Cc1nn(-c2ncnc3nc[nH]c23)c2c1C(c1ccc(F)cc1Cl)CC(=O)N2", "note": "(configuration not stated)", "values": [{"measurement": "EC50", "setting": "[1]", "result": 180, "unit": "nM"}, {"measurement": "Activity", "setting": "[2]", "result": "inactive"}, {"measurement": "Activity", "setting": "[3]", "result": "inactive"}, {"measurement": "Papp A→B", "setting": "[4]", "result": 25, "unit": "×10⁻⁶ cm/s"}, {"measurement": "microsomal CLint at 3 µM", "setting": "[5]", "result": 23.7, "unit": "µL/min/mg"}, {"measurement": "half-life at 3 µM", "setting": "[6]", "result": 58, "unit": "min"}, {"measurement": "Activity", "setting": "[7]", "result": "inactive"}, {"measurement": "inhibition", "setting": "[8]", "result": "inactive"}, {"measurement": "Activity", "setting": "[9]", "result": 53, "unit": "%"}, {"measurement": "Activity", "setting": "[10]", "result": "inactive"}, {"measurement": "solubility kinetic at 10000 µM", "setting": "[11]", "result": 65, "unit": "µM"}, {"measurement": "inhibition", "setting": "[12]", "result": 79, "unit": "%"}]}]}
